Screening results (PubChem BioAssay)
A selection: hits, their analogues and other compounds. The true share with any hit is near 3.7%.
procasp7 counter = procaspase-7 activators, primary screen, counter-screen for procaspase-3 activator project, biochemical, absorbance, HTS, human; recombinant procaspase-7, Ac-DEVD-pNA absorbance 405 nm; D23A/D198A/D206A triple mutant, cannot self-cleave; scale: DMSO 0, 5 µM enzyme 100; AID 463210, 2010; Caspase-7 (Homo sapiens), P55210; actives 0.093% (n = 330,000); activation, % at 8.5 µM;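 active means percent activation above the screen-wide mean plus 3 SD, cut at about 25% in these data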
Target sequence (P55210 whole entry D23A/D198A/D206A): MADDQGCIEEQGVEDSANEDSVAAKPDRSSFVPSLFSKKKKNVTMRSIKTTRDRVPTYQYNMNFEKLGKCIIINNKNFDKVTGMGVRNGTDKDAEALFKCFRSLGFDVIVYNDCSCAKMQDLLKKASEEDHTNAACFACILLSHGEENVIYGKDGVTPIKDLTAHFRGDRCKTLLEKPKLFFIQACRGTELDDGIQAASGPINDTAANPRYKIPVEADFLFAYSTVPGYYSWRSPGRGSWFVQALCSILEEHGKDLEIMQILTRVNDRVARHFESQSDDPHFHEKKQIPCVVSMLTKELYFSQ
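Assay system: Uncleavable procaspase-7 mutant enzyme; Input: 2 µM procaspase-7 mutant as dispensed; Also added: DEVD-pNA substrate; Medium: Zinc-free HEPES pH 7.4 with 300 mM NaCl, 0.01% Triton X-100; Timing: 1 h compound preincubation, 2 h substrate cleavage, 25 °C; Measured by: Epi-absorbance of released pNA at 405 nm, two timepoints.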
GRIN3A LBD mod = binders of NR3A ligand-binding domain, primary screen, biophysical, differential scanning fluorimetry, uHTS. Glutamate receptor ionotropic, NMDA 3A (GRIN3A) ligand-binding domain. NR3A LBD differential scanning fluorimetry, Tm shift; 0% = protein alone, 100% = glycine-bound protein. Tm shift relative to glycine control, % at 25 µM. actives 2.5% (n = 340,000);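 active means melting temperature shift of at least 10% of the positive control shift, at one fixed dose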
procasp3 activ = activators of human procaspase-3 D3A mutant, primary screen, biochemical, absorbance, PC-3 D3A mutant, single concentration. Caspase-3 (Homo sapiens), P42574. recombinant procaspase-3 D3A, Ac-DEVD-pNA absorbance 405 nm. activation, % at 8.5 µM. actives 0.11% (n = 330,000);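 active means activation above the mean of all tested compounds plus 3 SD, cut at about 21% in these data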;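 further: 0% = DMSO alone and 100% = DMSO wells spiked with extra 5 µM PC-3 D3A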
Target sequence (P42574 whole entry D9A/D28A/D175A): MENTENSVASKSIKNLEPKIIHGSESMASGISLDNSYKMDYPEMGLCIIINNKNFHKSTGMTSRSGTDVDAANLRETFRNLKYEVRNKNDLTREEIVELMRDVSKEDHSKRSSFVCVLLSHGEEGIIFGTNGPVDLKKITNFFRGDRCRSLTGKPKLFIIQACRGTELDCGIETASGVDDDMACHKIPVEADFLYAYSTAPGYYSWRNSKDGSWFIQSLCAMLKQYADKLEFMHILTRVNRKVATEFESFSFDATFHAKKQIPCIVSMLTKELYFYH
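Test system: Procaspase-3 D3A mutant, all three cleavage aspartates alanine | Dosing: Single dose, 8.5 µM nominal compound, 0.8% DMSO | Schedule: 1 h preincubation, 2 h reaction | Technique: 405 nm absorbance of p-nitroaniline, reads at 0 and 120 min | Repeats: One well per compound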
MPTP block = mitochondrial permeability transition pore inhibitors, primary screen, biochemical, isolated mouse mitochondria, absorbance; Ca2+ swelling absorbance, 30 min; inhibition, % at 10 µM; actives 1.4% (n = 360,000);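 active means inhibition of 50% or more, scaled per plate between neutral and stimulator controls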;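 further: 0% = DMSO wells given calcium and 100% = 1 mM EGTA wells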
aDG glyco act = activators of alpha-DG glycosylation, primary screen, uHTS, Pro5-aDG cells, AlphaScreen. alpha-DG glycosylation AlphaScreen (IIH6); 0% Pro5, 100% B10-LARGE cell signal. activation, % at 10 µM. actives 0.22% (n = 360,000);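 active means activation of at least 8% versus controls, or a plate z-score of at least 8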;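 further: Pro5 are CHO cells carrying HIG-tagged alpha-DG that lacks glycosylation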
Numbers without * were called inactive; / = not tested or not shown.

SMILES | procasp7 counter | GRIN3A LBD mod | procasp3 activ | MPTP block | aDG glyco act
COc1ccc(/C(C)=N/NC(=O)c2nnn(-c3nonc3N)c2CN(C)c2ccccc2)cc1 | 2 | -14 | 10 | 0 | 0
Cc1cc(S(=O)(=O)N2CCOCC2)ccc1OCC(=O)Nc1cccc(F)c1 | 6 | 37* | -8 | 0 | 0
COc1c2c(cc3oc(=O)c4c5ccc(O)cc5oc4c13)OC(C)(C)CC2 | -4 | 8 | 12 | 2 | 0
Cn1c(SCC(=O)Nc2sccc2C(N)=O)nc2ccccc2c1=O | -1 | 35* | 1 | 1 | 0
O=C(CNc1ccccc1)N/N=C/c1c[nH]c2ccccc12 | 2 | 9 | -3 | 1 | 0
CN(C)c1cccc(C(=O)OCC(=O)NC(=O)NCc2ccccc2)c1 | 3 | -7 | 12 | 0 | 0
CNC(=S)Nc1ccc(-c2nc3ccc(C)cc3s2)cc1 | -16 | 28* | -10 | 2 | 1
O=C(OC1CCOC1=O)c1cc(-c2ccccc2)nc2ccccc12 (stereo unspecified) | 0 | -7 | 4 | 2 | 0
CC(C)(C)N1C(=O)[C@H]2[C@@H](c3ccc(Br)cc3)N3C(=O)N(c4cccc(Br)c4)C(=O)[C@@]3(Cc3ccccc3)[C@H]2C1=O | 4 | 10* | 4 | -1 | 1
O=S(=O)(c1ccc(-c2ccccc2)cc1)N1CCOCC1 | -1 | 2 | 7 | -1 | 0
COc1cc(OC)cc(C(=O)Nc2nnc(NC(=S)Nc3ccccc3)s2)c1 | -6 | 26* | -12 | 0 | 1
O=C(/C=C/c1ccc(Cl)cc1)Nn1c(-c2cccs2)nc2ccccc2c1=O | 0 | 13* | -8 | 19 | 0
CCOC(=O)c1ccc(NC(=S)NCc2ccc(S(N)(=O)=O)cc2)cc1 | -10 | -3 | 2 | 1 | 0
Cc1cc(C)nc(NS(=O)(=O)c2ccc(NC(=O)CN3C(=O)S/C(=C\c4ccccc4)C3=O)cc2)n1 | -14 | 11* | 4 | 0 | 0
CCOC(=O)C1=C(N)Oc2cc(O)ccc2C1c1cccc(Cl)c1 (stereo unspecified) | 1 | 13* | -1 | 4 | 0
CC(C)C[C@@H](CN1CCC[C@H]1CN1C(=O)C(=O)NC[C@@H]1Cc1ccccc1)N1C[C@H](Cc2ccccc2)N(CC2CCCCCC2)C(=O)C1=O | / | / | / | -4 | 0
CN(C)c1ccc(NC(=O)c2sc(SCC(=O)Nc3ccc(Br)cc3)nc2N)cc1 | 5 | 16* | 13 | 2 | 0
COc1ccc(-c2csc(NC(=O)CN3C(=O)CCC3=O)n2)cc1OC | 9 | 0 | 0 | 0 | 0
COc1ccc(S(=O)(=O)N2CCC(C(=O)N3CCc4ccccc4C3)CC2)cc1 | 7 | 2 | 3 | -7 | 0
O=C(NC(Cc1c[nH]c2ccccc12)c1nnc2n1CCCCC2)c1ccccc1Cl (stereo unspecified) | -3 | 11* | 6 | 0 | 1
CC1=NN(c2ccc(Cl)cc2)C(=O)/C1=C\c1cccn1-c1ccc(S(N)(=O)=O)cc1 | -5 | 22* | -12 | 7 | 0
O=C(N/N=C/c1ccc([N+](=O)[O-])cc1)c1ccc(COc2ccccc2-c2ccccc2)cc1 | 1 | 16* | 5 | 44 | 3
COc1ccccc1CNC(=O)COC(=O)C1CCN(c2ccc(C(F)(F)F)cn2)CC1 | -5 | -7 | -1 | -2 | 0
O=C(OCC1CCC=CO1)C1CCC=CO1 (stereo unspecified) | / | 0 | / | 1 | 0
O=C(Nc1ccc(Cl)c(Cl)c1)c1ccc2c(c1)OCO2 | -8 | 37* | -6 | 5 | 0
SMILES | procasp7 counter | GRIN3A LBD mod | procasp3 activ | MPTP block | aDG glyco act
COc1cccc(NC(=O)COC(=O)C2CCCCC2)c1 | 7 | 0 | 1 | 0 | 0
CC(=O)OCC(=O)C1(O)CCC2C3CC(F)C4=CC(=O)CCC4(C)C3C(O)CC21C (stereo unspecified) | / | -3 | / | -2 | 0
FC(F)Oc1ccc(/C=N/NC(=S)Nc2cc(C(F)(F)F)ccc2Cl)cc1 | -2 | 35* | -1 | 20 | 0
Cc1cccc(NC(=O)CSc2nsc(SCC(=O)Nc3cccc(C)c3)c2C#N)c1 | 6 | 14* | 2 | 36 | 0
CN(CC(=O)Nc1cccc(F)c1)C(=O)c1cn(-c2ccccc2)nc1-c1ccc(F)cc1 | 4 | 35* | -3 | 0 | 0
Cc1ccc(NC(=O)C2SC(=Nc3ccccc3)C(C(=O)Nc3ccc(Cl)cc3)=C2N)cc1 (stereo unspecified) | / | 17* | / | 29 | 0
COc1ccc(NC(=O)CSc2nnnn2C2CC3C=CC2C3)cc1 (stereo unspecified) | 7 | -1 | 3 | 6 | 0
Cc1[nH][nH]c(=O)c1C(c1cc([N+](=O)[O-])ccc1O)c1c(C)[nH][nH]c1=O | -17 | 10* | -12 | 1 | 0
COc1cc(NC(=O)CN2C(=O)COc3ccc(S(=O)(=O)N4CCCC4)cc32)cc(OC)c1 | 7 | 1 | 4 | 1 | 0
CCCn1ncc2c(Nc3ccc(C)c(C)c3)ncnc21 | -7 | 6 | 1 | -3 | 0
O=c1cc(-c2ccsc2)oc2ccc(-c3ccc4cc[nH]c4c3)cc12 | 0 | 15* | 4 | 3 | 1
COc1ccccc1NC(=O)Nc1nc(CC(=O)Nc2ccc(F)c(F)c2)cs1 | 3 | 34* | 10 | 29 | 0
O=C(Nc1ccccc1)Nc1ccc2c(c1)CCC2 | / | 11* | / | 23 | 1
CN(C)c1ccc(NC(=O)/C=C/c2c(Cl)cccc2Cl)cc1 | -6 | -6 | -1 | 23 | 0
Cc1cn([C@H]2C[C@H](O)[C@@H](CCC(=O)NCc3cccc4ccccc34)O2)c(=O)[nH]c1=O | / | / | / | -2 | 0
CN(N=Cc1ccccc1)C(=S)Nc1ccccc1 | / | / | / | 2 | 0
CCc1noc(C)c1C(=O)Nc1nnc(C(CC)CC)s1 | 12 | 0 | 3 | 0 | 0
CCOC(=O)Cc1c(-c2cccc(Cl)c2)nc2c3ccccc3ccn12 | / | / | / | 2 | 1
O=c1c2ccccc2nnn1CSc1ccccc1F | 3 | 11* | 3 | 2 | 0
O=C(Nc1nc(-c2ccccc2)cs1)c1ccccc1F | 11 | 2 | 1 | 5 | 0
Brc1ccc(-c2csc(Nc3nc(-c4ccc(Br)cc4)cs3)n2)cc1 | 1 | 32* | 1 | 0 | 0
O=C(Nc1cccc(-c2csc(Nc3ccccc3)n2)c1)c1ccccc1 | -6 | 11* | -4 | 1 | 0
